Measured values reported in ChEMBL document CHEMBL4038317, “Discovery of a Benzamide Derivative That Protects Pancreatic β-Cells against Endoplasmic Reticulum Stress” (J Med Chem, 2017).
Calls of active or inactive are those of the source. The rule behind the calls is not given here.

Experiments:
INS1 [1] = experiment: Effect on CHOP mRNA level in rat INS-1 cells up to 10 uM after 8 hrs by qRT-PCR analysis; assay type: ADME, cell-based; settings: ins1, 8 h
Method in brief: (§1)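 INS-1 cells, 4×10^5 per well, were exposed to tunicamycin 0.1 μg/mL with compound or DMSO for 8 h. qRT-PCR for ATF4, CHOP, Bip, GRP94, or spliced XBP1 using splicing-specific primers. Values were normalized to cyclophilin A by ΔΔCt and given as fold over untreated control. Triplicate wells, 3 independent experiments.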

INS1 [2] = experiment: Cytoprotective activity in rat INS-1 cells assessed as protection against tunicamycin-induced ER stress-mediated reduction in cell viability after 3 days by CellTiter-Glo assay relative tunicamycin; assay type: functional; settings: INS1, 72 h
Method in brief: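 INS-1 cells, 3×10^3 per well, were co-treated with tunicamycin 0.1 μg/mL and compound for 72 h. Viability was read as intracellular ATP by luminescence and expressed as fold of no-tunicamycin cells. EC50 and maximum activity were taken as the increase in viability versus tunicamycin alone. Triplicate wells, three independent experiments.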

Beta-TC6 = experiment: Cytoprotective activity in mouse BetaTC6 cells assessed as protection against tunicamycin-induced ER stress-mediated reduction in cell viability after 3 days by CellTiter-Glo assay; assay type: functional, cell-based
Method in brief: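 βTC6 cells, 3×10^3 per well, were exposed to tunicamycin 0.3 μg/mL with compound or DMSO for 72 h. Intracellular ATP was read by luminescence and expressed as fold of no-tunicamycin cells. Triplicate wells, three independent experiments.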

INS1 [3] = experiment: Cytotoxicity against rat INS-1 cells assessed as reduction in cell viability up to 10 uM after 3 days by CellTiter-Glo assay; assay type: cell-based; settings: ins1, 72 h
Method in brief: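 INS-1 cells, 3×10^3 per well, were given compound or DMSO alone (no tunicamycin) for 72 h. Intracellular ATP was read by luminescence and expressed as fold of untreated cells. Triplicate wells, three independent experiments.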

INS1 [4] = experiment: Protection against tunicamycin ER stress-induced suppression of INS2 mRNA expression in rat INS-1 cells up to 1 uM after 24 hrs by qRT-PCR analysis; assay type: functional, cell-based
Method in brief: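 INS-1 cells were exposed to tunicamycin 0.1 μg/mL with compound or DMSO for 24 h. INS1, INS2, PDX1 and MafA mRNA were measured by qRT-PCR and normalized to cyclophilin A by the comparative Ct method. Triplicate wells, 3 independent experiments.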

INS1 [5] = experiment: Protection against tunicamycin ER stress-induced suppression of glucose-stimulated insulin secretion in rat INS-1 cells after 24 hrs by ELISA; assay type: functional, cell-based
Method in brief: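 INS-1 cells were given tunicamycin 0.1 μg/mL and compound for 24 h, preincubated 1 h in KRBH (pH 7.4, 2% BSA) with 2.5 mM glucose, then given 1 h at low or high glucose. Secreted insulin was measured by ELISA and corrected for total protein (Bradford). Triplicate wells, three independent experiments.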

[6] = molecular target: T1, Cyclic AMP-dependent transcription factor ATF-6 alpha (Rattus norvegicus) (UniProt G3V909); experiment: Inhibition of tunicamycin ER stress-induced ATF6 activation in rat INS-1 cells assessed as suppression of increase in […] mRNA levels up to 10 uM after 8 hrs by qRT-PCR analysis; assay type: cell-based; method in brief: as §1
T1 sequence (whole entry): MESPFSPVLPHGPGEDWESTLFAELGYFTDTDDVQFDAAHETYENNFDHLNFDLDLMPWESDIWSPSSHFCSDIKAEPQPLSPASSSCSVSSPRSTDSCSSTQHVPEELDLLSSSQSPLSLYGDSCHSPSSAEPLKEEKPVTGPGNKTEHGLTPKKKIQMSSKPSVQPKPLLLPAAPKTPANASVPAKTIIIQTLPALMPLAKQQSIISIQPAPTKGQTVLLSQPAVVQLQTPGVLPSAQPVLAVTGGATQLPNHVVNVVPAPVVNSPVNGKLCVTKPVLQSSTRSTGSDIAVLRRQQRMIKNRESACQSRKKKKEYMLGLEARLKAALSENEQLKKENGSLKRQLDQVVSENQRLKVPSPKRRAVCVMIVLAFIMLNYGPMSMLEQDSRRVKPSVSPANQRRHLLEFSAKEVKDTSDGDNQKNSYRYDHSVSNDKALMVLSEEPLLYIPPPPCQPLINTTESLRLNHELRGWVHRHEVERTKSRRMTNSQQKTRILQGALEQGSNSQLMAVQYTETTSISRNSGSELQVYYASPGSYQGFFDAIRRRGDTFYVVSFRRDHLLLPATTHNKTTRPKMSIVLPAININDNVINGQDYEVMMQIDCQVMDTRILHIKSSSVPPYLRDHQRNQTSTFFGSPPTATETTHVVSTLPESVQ

Mus musculus = experiment: Antidiabetic activity in STZ-induced diabetic overnight fasted C57BL/6 mouse model assessed as blood glucose level at 5 mg/kg, ip administrated qd with streptozotocin for 5 days followed by compound administration alone for 2 more weeks measured at 30 mins post last dose relative to control; assay type: functional, organism-based
Method in brief: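 Same STZ/compound i.p. regimen in male C57BL/6 mice, vehicle group as control. Intraperitoneal glucose tolerance test in overnight-fasted mice: glucose 2 g/kg i.p., blood glucose read at set times after the glucose load.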

inhibition [6]: Active
SMILES: O=C(NCc1ccc(C(F)(F)F)cc1)c1cccc(CN2CCCCC2)c1
Activity (INS1 [1]): Non-Toxic
Emax (INS1 [2]): 97%
Activity (Beta-TC6): Dose-dependent effect
Activity (INS1 [3]): Non-Toxic
Activity (INS1 [4]): Active
Activity (INS1 [5]): Active
Activity (Mus musculus): Active
